Source: PubChem BioAssay (several laboratories)
This is a sample that favours compounds with a hit; in the whole collection about 12% have one here.
ABCB1 block – ABCB1 efflux pump inhibitors, primary screen, cell-based, multiplex, flow cytometry, ABCG2 counter-screen; ATP-dependent translocase ABCB1 (Homo sapiens), P08183; CCRF-Adr cells, JC-1 efflux; inhibition, % at 6.6 µM; 190,000 tested, 0.067% active; in the data active = inhibition above about 40%;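 note: higher value means more JC-1 retained so stronger ABCB1 efflux block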
Lmaj promast – Leishmania major promastigote growth inhibition, primary screen | inhibition, % at 10 µM | 200,000 tested, 9% active | Leishmania major promastigotes, resazurin fluorescence viability; in the data active = inhibition above about 50%;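 note: promastigotes grown with compound for 44 hours at 28 °C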
RAM network inh – inhibitors of the yeast RAM network, primary screen, dse1pr::URA3 reporter, 5-FOA selection. S. cerevisiae dse1pr::URA3 reporter, 5-FOA growth OD615, 2 d; analog-sensitive cbk1-as2 kinase mutant strain. inhibition, % at 50 µM. 190,000 tested, 1.8% active;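 active = inhibition above a set limit, 3 SD over mean compound inhibition, cut at about 8.4% in these data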;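 note: inhibition rescues growth on 5-FOA so higher OD means more RAM inhibition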
ABCG2 inh – ABCG2 efflux pump inhibitors, primary screen, multiplex with ABCB1, IgMXP3 cells, flow cytometry | Broad substrate specificity ATP-binding cassette transporter ABCG2 (Homo sapiens), Q9UNQ0 | 190,000 tested, 0.1% active | AID 1325, 2008 | inhibition, % at 6.6 µM | JC-1 efflux;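 active = inhibition above 80%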
Target sequence (Q9UNQ0 whole entry, looked up): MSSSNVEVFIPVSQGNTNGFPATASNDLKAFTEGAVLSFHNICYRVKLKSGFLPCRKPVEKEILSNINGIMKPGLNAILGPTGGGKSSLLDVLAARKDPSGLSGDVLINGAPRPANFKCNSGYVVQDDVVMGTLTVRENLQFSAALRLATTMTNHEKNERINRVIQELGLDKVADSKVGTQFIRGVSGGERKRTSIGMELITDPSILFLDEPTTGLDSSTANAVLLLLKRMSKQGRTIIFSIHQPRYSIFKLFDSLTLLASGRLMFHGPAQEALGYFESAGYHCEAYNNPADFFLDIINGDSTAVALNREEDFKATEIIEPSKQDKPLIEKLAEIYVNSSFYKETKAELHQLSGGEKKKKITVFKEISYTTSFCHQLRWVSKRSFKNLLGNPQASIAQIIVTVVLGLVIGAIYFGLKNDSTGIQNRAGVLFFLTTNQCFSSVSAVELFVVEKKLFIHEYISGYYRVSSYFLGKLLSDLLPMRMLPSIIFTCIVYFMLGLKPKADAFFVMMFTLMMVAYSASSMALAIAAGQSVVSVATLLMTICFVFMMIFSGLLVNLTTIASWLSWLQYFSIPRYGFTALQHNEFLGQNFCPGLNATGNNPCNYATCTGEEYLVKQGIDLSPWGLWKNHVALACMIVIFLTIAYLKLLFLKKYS
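Times: 10 min at 25 °C | Test system: Two drug-resistant human cell lines, ABCG2 and ABCB1 | Quantity: 3 million cells/mL final, two lines in 1:1 ratio | Signal: Flow cytometry, 530 nm JC-1 signal | Dosing: Compound at 6.6 µM | Controls: Nicardipine and DMSO wells | Reagent: JC-1 as fluorescent efflux pump substrate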
WT yeast gro inh – growth inhibition of WT strain, primary screen, mitochondrial fusion inhibitor project, WT and mutant strains, chemical genetic | inhibition, % at 10 µM | AID 1362, 2008 | mitochondrial fusion phenotypic screen | 190,000 tested, 2.1% active; in the data active = inhibition above about 58%; tested in S. cerevisiae
Large screens that a line does not name were inactive.

O=C(NCCc1cn2ccccc2n1)c1cc(COc2c(F)cccc2F)on1	Lmaj promast 52
CC(=O)[C@@H]1[C@@H](C(=O)c2ccccc2)[C@]2(C(=O)Nc3ccccc32)[C@H]2C=Cc3cc(F)ccc3N12	none
Clc1ccc(CSC2=NCCCN2)cc1Cl	Lmaj promast 91.5
COc1ccccc1N1CCN(C2CCN(C(=O)COc3cccc(C)c3)CC2)CC1	Lmaj promast 56
COc1cccc(NC(=O)CSc2nnc(-c3cc(C)n(-c4ccccc4)c3C)o2)c1	RAM network inh 9.3
Cc1c(NC(=O)c2ncn[nH]2)cccc1-c1nc2ccccc2s1	Lmaj promast 100.4
COc1ccc(C2=NN(C(C#N)c3ccc(OC)c(OC)c3)C(c3ccccc3)C2)cc1 (configuration not stated)	Lmaj promast 100.0, RAM network inh 8.5
Cc1ccc(C(=S)NCS(=O)(=O)c2ccc(C)cc2)cc1	none
CCC(=O)NC(NC(=S)Nc1c(C)n(C)n(-c2ccccc2)c1=O)C(Cl)(Cl)Cl (configuration not stated)	none
CCOC(=O)c1c(-c2cccs2)csc1NC(=O)CN1CCOCC1	none
CSCCC(NC(=O)c1ccc(Cl)cc1)C(=O)OCC(=O)Nc1cc(Cl)ccc1C (configuration not stated)	RAM network inh 10
CC1CC(C)CN(C(=S)Nc2ccc(OC(F)F)cc2)C1 (configuration not stated)	Lmaj promast 84.5
Cc1ccc(NC(=S)Nc2ccc(C(C)C)cc2)cc1S(=O)(=O)N1CCCCCC1	WT yeast gro inh 66
Cc1cc(C)c(NC(=O)CSc2nc(COc3ccccc3)nc3ccccc23)c(C)c1	none
CC(C)(C)NC(=O)Cn1c(Cl)nc2ccccc21	none
COc1ccc2c(c1)Cc1sc(NC(=O)c3ccco3)nc1-2	Lmaj promast 53.2
COc1cccc(NC(=O)N(CCCN2CCOCC2)C(C)c2cc3cccc(OC)c3o2)c1 (configuration not stated)	none
CCNC(=S)N/N=C(\C)c1ccc2ccccc2c1	WT yeast gro inh 72.4
CCOC(=O)c1[nH]c(C)c(C(=O)OCCOc2cccc(C)c2)c1C	none
Cc1ccc(S(=O)(=O)NCC(=O)OCC(=O)NC(=O)NC2CCCC2)cc1	none
O=C(/C(=C/O)N=Nc1ccccc1)c1cccs1	Lmaj promast 83
Cc1ccsc1/C=N/NC(=S)NCCc1ccccc1	WT yeast gro inh 69.0
CC(C)Oc1ccc(C(CC(=O)NCc2ccco2)c2ccccc2)cc1 (configuration not stated)	Lmaj promast 67
Cc1ccc(C(C)C)c(OC(=O)/C=C/c2ccccc2)c1	WT yeast gro inh 79.0
CCOc1ccc(Nc2nc(N)nc(CN3CCN(c4ccccc4F)CC3)n2)cc1	Lmaj promast 52
Cc1ccccc1N/N=C1\CCCNC1=O	none
O=S(=O)(Cc1ccccc1)NCC1CCCN(Cc2ccc(F)c(F)c2)C1 (configuration not stated)	Lmaj promast 90
Cc1c(NC(=O)C2CCCCC2)cc(C(=O)N2CCOCC2)cc1[N+](=O)[O-]	none
CCOc1ccc(NC(=S)N2CCc3cc(OC)c(OC)cc3C2COc2ccc3c(C)cc(=O)oc3c2)cc1 (configuration not stated)	RAM network inh 9.9
COc1ccc(CC(=O)Nc2nnc(C(C)C)s2)cc1	none
COc1ccccc1N1CCc2c(C)nc3c(OC)cccc3c21	Lmaj promast 89.3
Cc1c(C(=O)N2CCOCC2)sc(NC(=O)Cc2ccccc2)c1C#N	none
CCOc1ccc(-n2c(SCc3ccc(C(=O)OC)o3)nc3c(c2=O)SCC3)cc1	Lmaj promast 83
O=C(/C=C/c1ccc(F)cc1)c1ccccc1Br	Lmaj promast 94.0
O=C(c1ccc(Cl)cc1)c1c[nH]c(C(=O)C(Cl)(Cl)Cl)c1	Lmaj promast 86, WT yeast gro inh 82
Cc1cccc2cc(CN(CCN(C)C)C(=S)Nc3ccccc3)c(=O)[nH]c12	Lmaj promast 79 (no result: ABCB1 block)
CS(=O)(=O)c1ccc(C(=O)N2CCN(Cc3ccccc3)CC2)cc1	none
CCOC(=O)C(CC)n1nc(C)n2c(cc3occc32)c1=O (configuration not stated)	none
Cc1nn(CCCC(=O)Nc2nccs2)c(C)c1[N+](=O)[O-]	none
CCOC(=O)C1CCN(c2c(C(=O)c3ccccc3)cnc3ccc(CC)cc23)CC1	Lmaj promast 55, WT yeast gro inh 76
O=C(COc1ccc(S(=O)(=O)NC2CCCCC2)cc1Cl)NCc1ccc2c(c1)OCO2	Lmaj promast 73.2
